According to ChEMBL document CHEMBL1154776, “Probes for narcotic receptor mediated phenomena. 39. Enantiomeric N-substituted benzofuro[2,3-c]pyridin-6-ols: synthesis and topological relationship to oxide-bridged phenylmorphans” (J Med Chem, 2009):
pKi: −log10 of the molar value.

Columns and labels:
[1] = target: T1, Mu-type opioid receptor (Homo sapiens, UniProt P35372); test: biochemical; format: cell-based, CHO
[2] = target: Delta-type opioid receptor (Homo sapiens, UniProt P41143); test: Displacement of [3H]DADLE from human recombinant delta opioid receptor expressed in CHO cells; format: cell-based
Delta-type opioid receptor, sequence (P41143 whole entry): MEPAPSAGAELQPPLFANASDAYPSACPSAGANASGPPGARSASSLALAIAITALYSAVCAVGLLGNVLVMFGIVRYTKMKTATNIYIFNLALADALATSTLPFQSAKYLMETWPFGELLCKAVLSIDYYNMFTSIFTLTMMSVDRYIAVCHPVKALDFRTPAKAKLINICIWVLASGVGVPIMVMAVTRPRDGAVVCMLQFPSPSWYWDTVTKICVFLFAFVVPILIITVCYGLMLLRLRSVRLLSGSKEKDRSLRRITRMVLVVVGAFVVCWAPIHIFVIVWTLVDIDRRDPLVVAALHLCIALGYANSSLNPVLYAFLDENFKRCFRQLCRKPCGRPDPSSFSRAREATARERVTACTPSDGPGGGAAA
Procedure, shortened: (§1)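 Stably transfected CHO cells (hDOR-CHO for [3H]DADLE, hKOR-CHO for [3H]U69,593) grown in DMEM with 10% FBS and G-418 (0.10-0.2 mg/mL) under 5% CO2 at 37 °C. Monolayers harvested and frozen at −80 °C before membrane use; n=3.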

[3] = target: Kappa-type opioid receptor (Homo sapiens, UniProt P41145); test: Displacement of [3H]U69593 from human recombinant kappa opioid receptor expressed in CHO cells; format: cell-based
Kappa-type opioid receptor, sequence (P41145 whole entry): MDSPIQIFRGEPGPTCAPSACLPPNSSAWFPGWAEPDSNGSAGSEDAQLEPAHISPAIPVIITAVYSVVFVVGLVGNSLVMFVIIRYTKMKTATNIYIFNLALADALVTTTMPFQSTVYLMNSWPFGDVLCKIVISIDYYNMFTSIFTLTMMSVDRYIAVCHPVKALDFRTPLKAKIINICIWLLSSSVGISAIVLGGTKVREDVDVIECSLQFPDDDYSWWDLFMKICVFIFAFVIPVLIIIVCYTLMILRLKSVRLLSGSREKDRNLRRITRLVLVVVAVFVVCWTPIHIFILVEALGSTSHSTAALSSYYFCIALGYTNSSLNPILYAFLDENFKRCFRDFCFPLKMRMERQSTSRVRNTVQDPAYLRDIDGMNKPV
Procedure, shortened: as §1

[4] = target: T1, Mu-type opioid receptor; settings: CHO
[5] = target: T1, Mu-type opioid receptor; test: Agonist activity at human recombinant mu opioid receptor expressed in CHO cells assessed as stimulation of [35S]GTPgammaS binding after 3 hrs by liquid scintillation counting relative to DAMGO; format: functional, cell-based
Procedure, shortened: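 Same [35S]GTPγS membrane assay in hMOR-CHO: 50 pM radioligand, 10 μM GDP, 3 h at 25 °C, GF/B filtration, scintillation counting.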

[6] = target: T1, Mu-type opioid receptor; test: Agonist activity at human recombinant mu opioid receptor expressed in CHO cells assessed as stimulation of [35S]GTPgammaS binding after 3 hrs by liquid scintillation counting; format: functional, cell-based
Procedure, shortened: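 hMOR-CHO membranes (50 μg protein) grown in DMEM/F-12 with 10% FBS and G-418. Incubated 3 h at 25 °C with 50 pM [35S]GTPγS in 50 mM Tris-HCl pH 7.4, 100 mM NaCl, 10 mM MgCl2, 1 mM EDTA, 1 mM DTT, 10 μM GDP and 0.1% BSA. Nonspecific binding defined with 40 μM GTPγS. Bound label separated on GF/B filters and scintillation counted; n=3.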

T1 sequence (P35372 whole entry): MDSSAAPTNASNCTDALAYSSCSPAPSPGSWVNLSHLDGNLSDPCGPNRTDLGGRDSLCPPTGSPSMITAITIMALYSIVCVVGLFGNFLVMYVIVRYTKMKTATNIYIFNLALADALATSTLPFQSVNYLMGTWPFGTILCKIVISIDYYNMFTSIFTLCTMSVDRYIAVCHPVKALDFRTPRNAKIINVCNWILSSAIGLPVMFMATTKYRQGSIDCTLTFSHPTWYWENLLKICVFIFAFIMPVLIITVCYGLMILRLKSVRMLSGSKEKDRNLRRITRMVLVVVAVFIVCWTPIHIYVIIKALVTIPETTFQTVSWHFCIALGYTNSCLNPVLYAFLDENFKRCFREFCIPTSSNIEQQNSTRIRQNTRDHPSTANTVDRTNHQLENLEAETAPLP

SMILES | pKi [1] | pKi [2] | pKi [3] | Ke [4] | Emax [5] | ED50 [6]
CC[C@@]12CCN(C[C@@H](O)c3ccccc3)C[C@@H]1Oc1ccc(O)cc12 | 8.03 | 6.35 | 6.38 |  |  | 
CC[C@@]12CCNC[C@@H]1Oc1ccc(O)cc12 | 7.32 |  |  | 95 nM |  | 
CC[C@]12CCN(C)C[C@H]1Oc1ccc(O)cc12 | 5.88 | 5.37 |  |  | 45% | 241 nM
CC[C@@]12CCN(C[C@H](O)c3ccccc3)C[C@@H]1Oc1ccc(O)cc12 | 7.10 | 6.09 | 5.96 |  |  | 
CC[C@]12CCN(CCc3ccccc3)C[C@H]1Oc1ccc(O)cc12 | 6.70 | 5.57 | 5.63 |  | 84% | 24 nM
CC[C@]12CCN(C[C@@H](O)c3ccccc3)C[C@H]1Oc1ccc(O)cc12 | 6.22 | 5.60 |  |  | 100% | 
CC[C@]12CCN(C[C@H](O)c3ccccc3)C[C@H]1Oc1ccc(O)cc12 | 5.88 | 5.51 | 5.02 |  | 36% | 
CC[C@]12CCNC[C@H]1Oc1ccc(O)cc12 | 5.46 |  |  |  | 97% | 150 nM
CC[C@@]12CCN(C)C[C@@H]1Oc1ccc(O)cc12 | 7.80 | 5.87 | 6.35 |  |  | 
